Reference: ChEMBL document CHEMBL4138243, “Synthesis, biological evaluation, and metabolic stability of phenazine derivatives as antibacterial agents” (Eur J Med Chem, 2018)
In brackets after ≈: the same amount, converted by molar mass. Activity calls are given as the source filed them. The rule behind the calls is not given here.

Key:
Escherichia coli [1] = assay: Antibacterial activity against Escherichia coli K-12 after 24 hrs by broth microdilution method; format: functional
Outline: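 Broth microdilution per ASM Clinical Microbiology Procedures Handbook (3rd ed.); 1 mg/mL DMSO stock serially 2-fold diluted in Mueller Hinton broth with 5% DMSO; inoculum from direct colony suspension at 0.5 McFarland; static incubation 37 °C, 24 h. MIC = lowest concentration without visible growth (eye and OD600). Vancomycin and gentamicin positive controls, medium negative control; triplicate.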

Staphylococcus aureus [2] = assay: Antibacterial activity against methicillin-resistant Staphylococcus aureus USA300 JE2 after 24 hrs by broth microdilution method; format: functional; details: USA300 JE2, 24 h
Outline: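 Broth microdilution. Test material taken from a 1 mg/mL DMSO stock and serially diluted 2-fold in Mueller Hinton broth containing 5% DMSO. Wells inoculated with a direct colony suspension at 0.5 McFarland, then incubated statically at 37 °C for 24 h. MIC is the lowest concentration with no growth, read by eye and by OD600. Vancomycin and gentamicin as positive controls. Run in triplicate.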

Staphylococcus aureus [3] = assay: Antibacterial activity against methicillin-resistant Staphylococcus aureus USA300 JE2 at 10 times MIC after 24 hrs by Kirby Bauer method; format: functional
Outline: (§1)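 Mutant-resistance disc assay. Culture grown in Mueller Hinton broth for 4 h, diluted to 1.5 × 10^8 CFU/mL (0.5 McFarland) and spread on Mueller Hinton agar. 6 mm paper discs loaded with compound in DMSO at 10 × MIC. Plates at 37 °C. Inhibition zone diameter read at 24 h. Plates then kept 6 days and checked for colonies growing inside the zone.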

Staphylococcus aureus [4] = assay: Antibacterial activity against methicillin-resistant Staphylococcus aureus USA300 JE2 at 10 times MIC after 6 days by Kirby Bauer method; format: functional, organism-based; outline: as §1
Staphylococcus aureus [5] = assay: Induction of membrane damage of methicillin-resistant Staphylococcus aureus USA300 JE2 at MIC after 18 hrs by propidium iodide staining-based flow cytometric method; format: functional, organism-based
Outline: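 Flow cytometry membrane-permeability assay. […] Propidium iodide stock at 1 mg/mL added, held 15–20 min in the dark, then cells washed three times and resuspended in PBS. Controls: PI-stained untreated cells and cells treated with 70% ethanol.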

[6] = Stability in tris buffer at pH 7.4 at 1 uM after 2 hrs by LC-MS/MS method; format: physicochemical; details: pH 7.4, 2 h
Outline: (§2)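 Stability tested in simulated gastric fluid (pH 1.2), simulated intestinal fluid (pH 6.8) and 50 mM tris buffer (pH 7.4) using literature protocols.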

Staphylococcus aureus [7] = assay: Induction of biofilm dispersion of methicillin-resistant Staphylococcus aureus USA300 JE2 at 1 to 32 ug/ml after 24 hrs by crystal violet staining-based assay relative to control; format: functional, organism-based
Outline: (§3)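 Preformed-biofilm dispersion. Gelatin-coated wells seeded with 1 × 10^6 CFU/mL in TSB with 0.5% glucose and grown 24 h at 37 °C. Medium replaced with 2-fold dilutions in fresh TSB with 0.5% glucose, then a further 24 h at 37 °C. Biofilm fixed with methanol, stained with 0.1% crystal violet, dissolved in methanol:acetic acid:water 4:1:5 and read at OD540.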

[8] = Toxicity in Galleria mellonella larvae assessed as survival at 3 ug/ml after 96 hrs relative to control; format: organism-based; details: in vivo
[9] = Metabolic stability in human liver S9 fraction at 1 uM after 5 to 60 mins by LC-MS/MS method; format: ADME, subcellular; details: s9, 1 µM
Outline: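 Compounds incubated with human liver S9 fraction, covering phase I and phase II enzymes; depletion followed over incubation time as percent remaining. Mean ± S.D., n = 3.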

[10] = Stability in simulated intestinal fluid at pH 6.8 at 1 uM after 2 hrs by LC-MS/MS method; format: ADME; details: simulated gi fluid, pH 6.8, 2 h; outline: as §2
Escherichia coli [11] = assay: Induction of membrane damage of Escherichia coli K-12 at 2 times MIC after 18 hrs by transmission electron microscopic method; format: functional, organism-based
Staphylococcus aureus [12] = assay: Inhibition of biofilm formation of methicillin-resistant Staphylococcus aureus USA300 JE2 at 8 times MIC after 24 hrs by crystal violet staining-based assay relative to control; format: functional
Outline: (§4)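 Biofilm formation inhibition. Gelatin-coated wells received 2-fold dilutions in TSB with 0.5% glucose plus cells at 2 × 10^6 CFU/mL from fresh culture. Incubated at 37 °C for 24 h. Wells gently rinsed, stained with 0.1% crystal violet for 10 min, destained in methanol:acetic acid:water 4:1:5 and read at OD540.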

[13] = Stability in simulated gastric fluid at pH1.2 at 1 uM after 2 hrs by LC-MS/MS method; format: ADME; details: simulated gi fluid, pH 1.2, 2 h; outline: as §2
Staphylococcus aureus [14] = assay: Induction of membrane damage of methicillin-resistant Staphylococcus aureus USA300 JE2 at 2 times MIC after 18 hrs by transmission electron microscopic method; format: functional, organism-based
Outline: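 TEM. […] Cells washed three times in PBS, then fixed in 2% glutaraldehyde with 2% paraformaldehyde in 0.1 M phosphate buffer.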

Galleria mellonella = assay: Toxicity in Galleria mellonella larvae assessed as decrease in survival at 0.5 times MIC after 96 hrs; format: organism-based; details: in vivo
Staphylococcus aureus [15] = assay: Induction of biofilm dispersion of methicillin-resistant Staphylococcus aureus USA300 JE2 at 2 times MIC after 24 hrs by crystal violet staining-based assay relative to control; format: functional; outline: as §3
Staphylococcus aureus [16] = assay: Induction of biofilm dispersion of methicillin-resistant Staphylococcus aureus USA300 JE2 at MIC after 24 hrs by crystal violet staining-based assay relative to control; format: functional; outline: as §3
Staphylococcus aureus [17] = assay: Inhibition of biofilm formation of methicillin-resistant Staphylococcus aureus USA300 JE2 at MIC after 24 hrs by crystal violet staining-based assay relative to control; format: functional; outline: as §4
[18] = Cytotoxicity against HCEC after 24 hrs by MTT assay; set-up: species or system Homo sapiens
Outline: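 HCEC cells grown in HCEC medium at 37 °C in a hypoxia chamber, seeded 6000 cells/well, left 24 h, then exposed 24 h to 200, 100, 50, 25, 12.5, 6.25 or 0 (vehicle) µg/mL. MTT added from a 2 mg/mL stock for 2 h, formazan dissolved in DMSO, absorbance read at 570 nm.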

Staphylococcus aureus [19] = assay: Bacteriostatic activity against methicillin-resistant Staphylococcus aureus USA300 JE2 at 3 times MIC after 1 to 24 hrs by time killing assay; format: functional, organism-based
Outline: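 Time-kill. Culture grown in Mueller Hinton broth at 37 °C for 6 h, adjusted to about 7.5 × 10^6 CFU/mL and exposed to 3 × MIC at 37 °C. Samples taken at 0, 1, 2, 3, 4, 6 and 24 h, serially diluted 10-fold in 0.9% saline and plated on Mueller Hinton agar for 24 h at 37 °C. Colonies counted and plotted as log CFU/mL. Triplicate.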

Staphylococcus aureus [20] = assay: Antibacterial activity against methicillin-resistant Staphylococcus aureus USA300 JE2 at 10 ug after 24 hrs by Kirby Bauer method; format: functional; details: USA300 JE2, 24 h, read-out: DIZ
Outline: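 Disc diffusion reference, streptomycin 10 µg. 0.5 McFarland inoculum spread on Mueller Hinton agar with 6 mm discs. Incubated at 37 °C and inhibition zone diameter measured after 24 h.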

Compound | MIC (Escherichia coli [1]; K-12, 24 h) [µg/mL] | MIC (Staphylococcus aureus [2]) [µg/mL] | further results
COc1ccc(Br)c2nc3c(C(=O)NS(C)(=O)=O)cccc3nc12 | 64 (≈ 156 µM) | 128 (≈ 312 µM) | –
COc1ccc(Br)c2nc3c(C(=O)O)cccc3nc12 | 64 (≈ 192 µM) | 128 (≈ 384 µM) | –
COC(=O)c1cccc2nc3cc(OC)cc(Br)c3nc12 | 128 (≈ 369 µM) | 128 (≈ 369 µM) | –
CC(C)(C)[Si](C)(C)ON | – | – | diameter of the inhibition zone (DIZ) (Staphylococcus aureus [3]): 11 mm; Activity (Staphylococcus aureus [4]): Active
CS(=O)(=O)NC(=O)c1cccc2nc3ccccc3nc12 | 128 (≈ 425 µM) | 128 (≈ 425 µM) | –
CS(=O)(=O)NC(=O)c1cccc2nc3cccc(F)c3nc12 | 128 (≈ 401 µM) | 64 (≈ 200 µM) | –
N#Cc1cccc2nc3cccc(Cl)c3nc12 | 64 (≈ 267 µM) | > 256 | –
COc1ccc(OC)c2nc3c(C(=O)O)cccc3nc12 | 64 (≈ 225 µM) | 64 (≈ 225 µM) | –
NC(=O)c1cccc2nc3c(Cl)ccc(Cl)c3nc12 | 32 (≈ 110 µM) | 128 (≈ 438 µM) | –
COC(=O)c1cccc2nc3c(Cl)ccc(Cl)c3nc12 | 64 (≈ 208 µM) | 128 (≈ 417 µM) | –
O=C(NO)c1cccc2nc3cccc(Cl)c3nc12 | 128 (≈ 468 µM) | 32 (≈ 117 µM) | –
CS(=O)(=O)NC(=O)c1cccc2nc3cccc(Cl)c3nc12 | 128 (≈ 381 µM) | 2 (≈ 5.96 µM) | Activity (Staphylococcus aureus [5]): inactive; diameter of the inhibition zone (DIZ) (Staphylococcus aureus [3]): 16 mm; Stability [6]: Stable; Activity (Staphylococcus aureus [7]): inactive; Activity (Staphylococcus aureus [4]): Active; survival at 96 h [8]: 70%; Stability [9]: Stable; Stability [10]: Stable; Activity (Escherichia coli [11]): inactive; inhibition (INH) (Staphylococcus aureus [12]): 90%; Stability [13]: Stable; Activity (Staphylococcus aureus [14]): inactive
N#CNC(=O)c1cccc2nc3cccc(Cl)c3nc12 | 128 (≈ 453 µM) | 128 (≈ 453 µM) | –
COc1cc(Br)c2nc3c(C(=O)O)cccc3nc2c1 | 256 (≈ 768 µM) | 64 (≈ 192 µM) | –
COC(=O)c1cccc2nc3cccc(OC)c3nc12 | 128 (≈ 477 µM) | 128 (≈ 477 µM) | –
COC(=O)c1cccc2nc3cc(OC)ccc3nc12 | 64 (≈ 239 µM) | 128 (≈ 477 µM) | –
O=C(Nc1nnn[nH]1)c1cccc2nc3cccc(Cl)c3nc12 | 128 (≈ 393 µM) | 32 (≈ 98.2 µM) | –
O=C(O)c1cccc2nc3c(Cl)ccc(Cl)c3nc12 | 128 (≈ 437 µM) | 64 (≈ 218 µM) | –
CN(C(=O)c1cccc2nc3ccccc3nc12)S(C)(=O)=O | 128 (≈ 406 µM) | 256 (≈ 812 µM) | –
COC(=O)c1cccc2nc3cc(Br)cc(OC)c3nc12 | 128 (≈ 369 µM) | 128 (≈ 369 µM) | –
COc1cc(Br)cc2nc3cccc(C(=O)O)c3nc12 | 128 (≈ 384 µM) | 128 (≈ 384 µM) | –
NC(=O)c1cccc2nc3cccc(Cl)c3nc12 | 128 (≈ 497 µM) | > 256 | –
CS(=O)(=O)NC(=O)c1cccc2nc3c(Cl)ccc(Cl)c3nc12 | 64 (≈ 173 µM) | 16 (≈ 43.2 µM) | Activity (Staphylococcus aureus [5]): inactive; diameter of the inhibition zone (DIZ) (Staphylococcus aureus [3]): 19 mm; Stability [6]: Stable; Activity (Staphylococcus aureus [4]): Active; Activity (Galleria mellonella): Non-Toxic; Stability [9]: Stable; Stability [10]: Stable; Activity (Staphylococcus aureus [15]): 61%; Activity (Staphylococcus aureus [16]): 42%; Activity (Escherichia coli [11]): inactive; inhibition (INH) (Staphylococcus aureus [17]): 82%; Stability [13]: Stable; IC50 [18]: 208 µM; Activity (Staphylococcus aureus [19]): Active; Activity (Staphylococcus aureus [14]): inactive
N#CNC(=O)c1cccc2nc3cccc(F)c3nc12 | 128 (≈ 481 µM) | 128 (≈ 481 µM) | –
CN[C@@H]1[C@H](O[C@H]2[C@H](O[C@H]3[C@H](O)[C@@H](O)[C@H](N=C(N)N)[C@@H](O)[C@@H]3N=C(N)N)O[C@@H](C)[C@]2(O)C=O)O[C@@H](CO)[C@H](O)[C@H]1O [STREPTOMYCIN] | – | – | zone of inhibition at 10 µg/disc (Staphylococcus aureus [20]): 18 mm
COc1ccc2nc3c(C(=O)O)cccc3nc2c1 | 64 (≈ 252 µM) | 256 (≈ 1010 µM) | –
GENTAMICIN | – | – | MIC (Escherichia coli [1]): 0.25 µg/mL
COc1ccc(Br)c2nc3c(C(=O)NC#N)cccc3nc12 | 32 (≈ 89.6 µM) | 256 (≈ 717 µM) | –
CN(C(=O)c1cccc2nc3cccc(Cl)c3nc12)S(C)(=O)=O | 64 (≈ 183 µM) | > 256 | –
Cc1cccc2nc3cccc(C(=O)NS(C)(=O)=O)c3nc12 | 32 (≈ 101 µM) | 32 (≈ 101 µM) | Activity (Staphylococcus aureus [4]): Active
